# Reference: ChEMBL document CHEMBL3352593, “Tumor xenograft uptake of a pyrrole-imidazole (Py-Im) polyamide varies as a function of cell line grafted” (J Med Chem, 2014)
# Experiments:
# [1] = tested on: Bone marrow; experiment: Drug level in balb/c mouse bone marrow at 15 nmol, ip after 24 hrs by liquid scintillation counting method; format: ADME, organism-based; settings: in vivo
# Summary of the method: (§1)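 Male balb/c mice given C-14-labelled polyamide (quantitated by scintillation counting before dosing) as a single 15 nmol intraperitoneal dose per animal. Organs collected 24 h later and solubilized at +65 °C for at least 12 h, then decolorized with H2O2. C-14 counted by liquid scintillation, quench-corrected and normalized to organ weight. N = 5, mean with standard deviation.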
# [2] = tested on: Liver; experiment: Drug level in liver of matrigel-negative human A549 cells xenografted NSG mouse at 20 nmol, ip measured 5 weeks past engraftment by liquid scintillation counting method; format: ADME, organism-based; settings: in vivo, 840 h, in the assay text read “matrigel-positive” for “matrigel-negative”
# Summary of the method: (§2)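 Male NSG mice obtained at 8 weeks of age. Tumours engrafted subcutaneously with 2.5 M cells (viability ≥95% by trypan blue) in medium or 1:1 Matrigel; naive animals had no graft. Mice received 20 nmol C-14 polyamide per animal intraperitoneally. Tissues harvested 24 h later, solubilized, decolorized, and counted by liquid scintillation. Values are quench-corrected and normalized to organ weight; each tissue was analysed individually.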
# [3] = tested on: Lung; experiment: Drug level in lung of human LNCAP cells xenografted NSG mouse at 20 nmol, ip after 24 hrs by liquid scintillation counting method; format: ADME, organism-based; settings: in vivo; summary of the method: as §2
# [4] = tested on: Tumour; experiment: Drug level in tumor of human LNCAP cells xenografted NSG mouse at 20 nmol, ip after 24 hrs by liquid scintillation counting method; format: ADME, organism-based, Neoplasm; settings: in vivo; summary of the method: as §2
# [5] = tested on: Liver; experiment: Drug level in liver of human A549 cells xenografted NSG mouse at 20 nmol, ip after 24 hrs by liquid scintillation counting method; format: ADME, organism-based; settings: in vivo; summary of the method: as §2
# [6] = tested on: Kidney; experiment: Drug level in balb/c mouse kidney at 15 nmol, ip after 24 hrs by liquid scintillation counting method; format: ADME, organism-based; settings: in vivo; summary of the method: as §1
# [7] = tested on: Lung; experiment: Drug level in lung of human A549 cells xenografted NSG mouse at 20 nmol, ip after 24 hrs by liquid scintillation counting method; format: ADME, organism-based; settings: in vivo; summary of the method: as §2
# [8] = tested on: Tumour; experiment: Drug level in tumor of matrigel-negative human A549 cells xenografted NSG mouse at 20 nmol, ip measured 3 to 4 weeks past engraftment by liquid scintillation counting method; format: ADME, organism-based, Neoplasm; settings: in vivo; summary of the method: as §2
# [9] = tested on: Kidney; experiment: Drug level in kidney of naive NSG mouse at 20 nmol, ip after 24 hrs by liquid scintillation counting method; format: ADME, organism-based; settings: in vivo; summary of the method: as §2
# [10] = tested on: Liver; experiment: Drug level in liver of matrigel-positive human A549 cells xenografted NSG mouse at 20 nmol, ip measured 5 weeks past engraftment by liquid scintillation counting method; format: ADME, organism-based; settings: in vivo, 840 h, in the assay text read “matrigel-negative” for “matrigel-positive”; summary of the method: as §2
# [11] = tested on: Brain; experiment: Drug level in balb/c mouse brain at 15 nmol, ip after 24 hrs by liquid scintillation counting method; format: ADME, organism-based; settings: in vivo; summary of the method: as §1
# [12] = tested on: Tumour; experiment: Drug level in tumor of matrigel-positive human A549 cells xenografted NSG mouse at 20 nmol, ip measured 3 to 4 weeks past engraftment by liquid scintillation counting method; format: ADME, organism-based, Neoplasm; settings: in vivo; summary of the method: as §2
# [13] = tested on: Liver; experiment: Drug level in liver of human A549 cells and human LNCAP cells xenografted NSG mouse at 20 nmol, ip after 24 hrs by liquid scintillation counting method; format: ADME, organism-based; settings: in vivo; summary of the method: as §2
# [14] = tested on: Spleen; experiment: Drug level in balb/c mouse spleen at 15 nmol, ip after 24 hrs by liquid scintillation counting method; format: ADME, organism-based; settings: in vivo; summary of the method: as §1
# [15] = tested on: Liver; experiment: Drug level in balb/c mouse liver at 15 nmol, ip after 24 hrs by liquid scintillation counting method; format: ADME, organism-based; settings: in vivo; summary of the method: as §1
# [16] = tested on: Kidney; experiment: Drug level in kidney of human A549 cells xenografted NSG mouse at 20 nmol, ip after 24 hrs by liquid scintillation counting method; format: ADME, organism-based; settings: in vivo; summary of the method: as §2
# [17] = tested on: Liver; experiment: Drug level in liver of human U251 cells xenografted NSG mouse at 20 nmol, ip after 24 hrs by liquid scintillation counting method; format: ADME, organism-based, U-251; settings: in vivo; summary of the method: as §2
# [18] = tested on: Tumour; experiment: Drug level in tumor of matrigel-negative human A549 cells xenografted NSG mouse at 20 nmol, ip measured 5 weeks past engraftment by liquid scintillation counting method; format: ADME, organism-based, Neoplasm; settings: in vivo, 840 h; summary of the method: as §2
# [19] = tested on: Liver; experiment: Drug level in liver of human LNCAP cells xenografted NSG mouse at 20 nmol, ip after 24 hrs by liquid scintillation counting method; format: ADME, organism-based; settings: in vivo; summary of the method: as §2
# [20] = tested on: Tumour; experiment: Drug level in tumor of human A549 cells xenografted NSG mouse at 20 nmol, ip after 24 hrs by liquid scintillation counting method; format: ADME, organism-based, Neoplasm; settings: in vivo; summary of the method: as §2
# [21] = tested on: Kidney; experiment: Drug level in kidney of human A549 cells and human LNCAP cells xenografted NSG mouse at 20 nmol, ip after 24 hrs by liquid scintillation counting method; format: ADME, organism-based; settings: in vivo; summary of the method: as §2
# [22] = tested on: Lung; experiment: Drug level in lung of human U251 cells xenografted NSG mouse at 20 nmol, ip after 24 hrs by liquid scintillation counting method; format: ADME, organism-based, U-251; settings: in vivo; summary of the method: as §2
# [23] = tested on: Tumour; experiment: Drug level in tumor of human U251 cells xenografted NSG mouse at 20 nmol, ip after 24 hrs by liquid scintillation counting method; format: ADME, organism-based, Neoplasm, U-251; settings: in vivo; summary of the method: as §2
# [24] = tested on: Tumour; experiment: Drug level in tumor of matrigel-positive human A549 cells xenografted NSG mouse at 20 nmol, ip measured 5 weeks past engraftment by liquid scintillation counting method; format: ADME, organism-based, Neoplasm; settings: in vivo, 840 h; summary of the method: as §2
# [25] = tested on: Pancreas; experiment: Drug level in balb/c mouse pancreas at 15 nmol, ip after 24 hrs by liquid scintillation counting method; format: ADME, organism-based; settings: in vivo; summary of the method: as §1
smiles,measurement,setting,value
CC(=O)N[C@H](CCNC(=O)c1cc(NC(=O)c2cc(NC(=O)c3cc(NC(=O)c4nccn4C)cn3C)cn2C)cn1C)C(=O)Nc1cnc(C(=O)Nc2cc(C(=O)Nc3cc(C(=O)Nc4cc(C(=O)NCCCN(C)CCCN[14C](=O)c5cccc([14C](=O)O)c5)n(C)c4)n(C)c3)n(C)c2)n1C,Drug uptake,[1],0.24 mg/kg
same,Drug uptake,[2],0.65 mg/kg
same,Drug uptake,[3],0.12 mg/kg
same,Drug uptake,[4],1.5 mg/kg
same,Drug uptake,[5],0.57 mg/kg
same,Drug uptake,[6],0.22 mg/kg
same,Drug uptake,[7],0.15 mg/kg
same,Drug uptake,[8],0.23 mg/kg
same,Drug uptake,[9],0.23 mg/kg
same,Drug uptake,[10],0.55 mg/kg
same,Drug uptake,[11],Not Active
same,Drug uptake,[12],0.23 mg/kg
same,Drug uptake,[13],1.04 mg/kg
same,Drug uptake,[14],0.32 mg/kg
same,Drug uptake,[15],0.49 mg/kg
same,Drug uptake,[16],0.27 mg/kg
same,Drug uptake,[17],0.57 mg/kg
same,Drug uptake,[18],0.25 mg/kg
same,Drug uptake,[19],1.04 mg/kg
same,Drug uptake,[20],0.23 mg/kg
same,Drug uptake,[21],0.27 mg/kg
same,Drug uptake,[22],0.12 mg/kg
same,Drug uptake,[23],0.65 mg/kg
same,Drug uptake,[24],0.59 mg/kg
same,Drug uptake,[25],0.15 mg/kg
